Reference: ChEMBL document CHEMBL1773068, “Drug to genome to drug: discovery of new antiplasmodial compounds” (J Med Chem, 2011)
Activity calls are given as the source filed them. The rule behind the calls is not given here.

Key:
Plasmodium falciparum [1] = assay: Antiplasmodial activity against chloroquine-susceptible Plasmodium falciparum GHA strain infected in human erythrocytes after 72 hrs by spectrophotometry; type: functional, organism-based
Outline: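 P. falciparum cultured in human A+ erythrocytes in RPMI-1640 with 10% human serum, 37 °C, low oxygen (3% O2, 4% CO2, 93% N2). Infected red cell suspension (1% parasitemia, 2% hematocrit) incubated with compounds 72 h, then frozen. Growth read by Malstat method: NBT/PES added, 2 h in dark, absorbance at 655 nm. IC50 from duplicate determinations.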

MRC5 = assay: Cytotoxicity against human MRC5 SV2 cells after 72 hrs; type: cell-based; conditions: MRC5, 72 h
Outline: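 MRC-5 SV2 human fetal lung fibroblasts grown in MEM with L-glutamine, NaHCO3 and 5% FCS at 37 °C, 5% CO2. 10^4 cells/well seeded onto prediluted compounds, 72 h at 37 °C. Viability by resazurin added for 24 h, fluorescence at ex 530/em 590 nm. IC50 from duplicate determinations.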

Plasmodium falciparum [2] = assay: Inhibition of Plasmodium falciparum GHA strain PDE assessed as inhibition of cGMP hydrolysis at 20 uM after 6 hrs by time resolved fluorescence resonance energy transfer-based assay
Outline: (§1)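 Parasite lysate (2 μL, ~400 000 parasites) incubated with cGMP (150 nM) and inhibitor at 20 μM (4% DMSO final) for 6 h at 37 °C. Buffer: 50 mM Tris-HCl pH 7.4, 6 mM MgCl2, 1 mM MnCl2, 4 mM DTT. Residual cGMP measured by competitive HTRF (d2-labelled cGMP vs anti-cGMP cryptate), 665/620 nm ratio after 1 h at room temperature. Duplicates, each read twice.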

Plasmodium falciparum [3] = assay: Inhibition of Plasmodium falciparum GHA strain PDE assessed as inhibition of cAMP hydrolysis at 20 uM after 6 hrs by time resolved fluorescence resonance energy transfer-based assay
Outline: as §1, with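 “cAMP” for “cGMP”, “anti-cAMP” for “anti-cGMP”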

Row | Compound | IC50 (Plasmodium falciparum [1]; read-out: IC50) [µM] | IC50 (MRC5) [µM] | IC50 (Plasmodium falciparum [1]; read-out: pIC50 (converted)) [µM] | inhibition (Plasmodium falciparum [2]) | inhibition (Plasmodium falciparum [3])
1 | O=C1[C@H]2Cc3c([nH]c4cc(F)ccc34)[C@@H](c3ccc4c(c3)OCO4)N2C(=O)CN1[C@@H]1CCN(Cc2ccccc2)C1 (mixture of isomers) | 1.26 | 16 | – | – | –
2 | Cc1cccc(N2CC(=O)N3[C@H](c4ccc5c(c4)OCO5)c4[nH]c5ccccc5c4C[C@@H]3C2=O)c1 | > 64 | > 64 | – | – | –
3 | O=C1[C@H]2Cc3c([nH]c4ccccc34)[C@@H](c3ccc4c(c3)OCO4)N2C(=O)CN1[C@@H]1CCNC1 | 12 | > 64 | – | – | –
4 | O=C1[C@H]2Cc3c([nH]c4ccccc34)[C@@H](c3ccc4c(c3)OCO4)N2C(=O)CN1[C@@H]1CCN(Cc2ccccc2)C1 | 0.5 | 10 | 0.501 | 60% | Active
5 | O=C1[C@H]2Cc3c([nH]c4ccccc34)[C@@H](c3ccc4c(c3)OCO4)N2C(=O)CN1c1cccc(Cl)c1 | > 64 | > 64 | – | – | –
6 | NCCCC[C@H]1NC(=O)[C@H]2Cc3c([nH]c4ccccc34)[C@@H](c3ccc4c(c3)OCO4)N2C1=O | 4 | > 64 | – | – | –
7 | O=C1N[C@@H](Cc2c[nH]c3ccccc23)C(=O)N2[C@H](c3ccc4c(c3)OCO4)c3[nH]c4ccccc4c3C[C@H]12 | 25 | 35 | – | – | –
8 | O=C1[C@H]2Cc3c([nH]c4ccccc34)[C@@H](c3ccc4c(c3)OCO4)N2C(=O)CN1CCc1ccc(O)cc1 | 16 | > 64 | – | – | –
9 | O=C1[C@H]2Cc3c([nH]c4ccccc34)[C@@H](c3ccc4c(c3)OCO4)N2C(=O)CN1c1ccccc1 | > 64 | > 64 | – | – | –
10 | O=C1[C@H]2Cc3c([nH]c4ccccc34)[C@@H](c3ccc4c(c3)OCO4)N2C(=O)CN1C1CCN(Cc2ccccc2)CC1 | 1 | 7 | – | 60% | Active
11 | O=C1[C@H]2Cc3c([nH]c4ccccc34)[C@@H](c3ccc4c(c3)OCO4)N2C(=O)CN1CCCn1ccnc1 | 9 | > 64 | – | – | –
12 | O=C1[C@H]2Cc3c([nH]c4ccc(F)cc34)[C@@H](c3ccc4c(c3)OCO4)N2C(=O)CN1[C@@H]1CCN(Cc2ccccc2)C1 (mixture of isomers) | 1.7 | 17.8 | – | – | –
13 | O=C1[C@H]2Cc3c([nH]c4ccc(Br)cc34)[C@@H](c3ccc4c(c3)OCO4)N2C(=O)CN1[C@@H]1CCN(Cc2ccccc2)C1 (mixture of isomers) | 7 | 10 | – | – | –
14 | CC(C)(C)OC(=O)N1CCN(Cc2cccc(N3CC(=O)N4[C@H](c5ccc6c(c5)OCO6)c5[nH]c6ccccc6c5C[C@@H]4C3=O)c2)CC1 | 23 | > 64 | – | – | –
15 | CN(CCCN1CC(=O)N2[C@H](c3ccc4c(c3)OCO4)c3[nH]c4ccccc4c3C[C@@H]2C1=O)Cc1ccccc1 | 8 | 8 | – | – | –
16 | O=C1NCC(=O)N2[C@H](c3ccc4c(c3)OCO4)c3[nH]c4ccccc4c3C[C@H]12 [NORTADALAFIL] | > 64 | > 64 | – | – | –
17 | Cn1ccnc1CN1CCC(N2CC(=O)N3[C@H](c4ccc5c(c4)OCO5)c4[nH]c5ccccc5c4C[C@@H]3C2=O)CC1 | 4 | 62 | – | – | –
18 | O=C1[C@H]2Cc3c([nH]c4ccccc34)[C@@H](c3ccc4c(c3)OCO4)N2C(=O)CN1c1ccc(C(F)(F)F)cc1 | > 64 | > 64 | – | – | –
19 | CCCOc1ccccc1-c1nc2[nH]nnc2c(=O)[nH]1 [ZAPRINAST] | 35 | – | – | Active | Active
20 | CN(CCN1CC(=O)N2[C@H](c3ccc4c(c3)OCO4)c3[nH]c4ccccc4c3C[C@@H]2C1=O)Cc1ccccc1 | 7 | > 64 | – | – | –
21 | O=C1[C@H]2Cc3c([nH]c4ccccc34)[C@@H](c3ccc4c(c3)OCO4)N2C(=O)CN1Cc1ccc(N2CCOCC2)cc1 | 9 | > 64 | – | – | –
22 | O=C1[C@H]2Cc3c([nH]c4ccccc34)[C@@H](c3ccc4c(c3)OCO4)N2C(=O)CN1c1ccc(N2CCNCC2)cc1 | 7 | 8 | – | – | –

Row | Compound | IC50 (Plasmodium falciparum [1]; read-out: IC50) [µM] | IC50 (MRC5) [µM] | IC50 (Plasmodium falciparum [1]; read-out: pIC50 (converted)) [µM] | inhibition (Plasmodium falciparum [2]) | inhibition (Plasmodium falciparum [3])
23 | O=C1[C@H]2Cc3c([nH]c4ccccc34)[C@@H](c3ccc4c(c3)OCO4)N2C(=O)CN1c1cncnc1 | 56 | > 64 | – | – | –
24 | O=C1[C@H]2Cc3c([nH]c4ncccc34)[C@@H](c3ccc4c(c3)OCO4)N2C(=O)CN1[C@@H]1CCN(Cc2ccccc2)C1 | 0.97 | 22 | – | – | –
25 | CCCCN1CC(=O)N2[C@H](c3ccc4c(c3)OCO4)c3[nH]c4ccccc4c3C[C@@H]2C1=O | > 64 | > 64 | – | – | –
26 | O=C1N[C@@H](COCc2ccccc2)C(=O)N2[C@H](c3ccc4c(c3)OCO4)c3[nH]c4ccccc4c3C[C@H]12 | > 64 | > 64 | – | – | –
27 | O=C1[C@H]2Cc3c([nH]c4ccccc34)[C@@H](c3ccc4c(c3)OCO4)N2C(=O)CN1[C@H]1CCN(Cc2ccccc2)C1 | 10 | > 64 | – | – | –
28 | O=C1[C@H]2Cc3c([nH]c4ccccc34)[C@@H](c3ccc4c(c3)OCO4)N2C(=O)CN1c1ccc(Cl)cc1 | 60 | > 64 | – | – | –
29 | CC(C)(C)OC(=O)CC[C@@H]1NC(=O)[C@H]2Cc3c([nH]c4ccccc34)[C@@H](c3ccc4c(c3)OCO4)N2C1=O | 60 | > 64 | – | – | –
30 | CN1CC(=O)N2[C@H](c3ccc4c(c3)OCO4)c3[nH]c4ccccc4c3C[C@@H]2C1=O [TADALAFIL] | > 64 | > 64 | – | – | –
31 | CC(C)(C)OC(=O)N1CCN(c2ccc(N3CC(=O)N4[C@H](c5ccc6c(c5)OCO6)c5[nH]c6ccccc6c5C[C@@H]4C3=O)cc2)CC1 | > 64 | > 64 | – | – | –
32 | CCCCc1ccc(N2CC(=O)N3[C@H](c4ccc5c(c4)OCO5)c4[nH]c5ccccc5c4C[C@@H]3C2=O)cc1 | > 64 | > 64 | – | – | –
33 | O=C1[C@H]2Cc3c([nH]c4ccccc34)[C@H](c3ccc4c(c3)OCO4)N2C(=O)CN1[C@@H]1CCN(Cc2ccccc2)C1 | 50 | > 64 | – | – | –
34 | NN1CC(=O)N2[C@H](c3ccc4c(c3)OCO4)c3[nH]c4ccccc4c3C[C@@H]2C1=O | > 64 | > 64 | – | – | –
35 | OCCN(CCO)c1nc(N2CCCCC2)c2nc(N(CCO)CCO)nc(N3CCCCC3)c2n1 [DIPYRIDAMOLE] | 64 | – | – | Active | Active
36 | O=C1[C@H]2Cc3c([nH]c4ccccc34)[C@@H](c3ccc4c(c3)OCO4)N2C(=O)CN1c1cccs1 | > 64 | > 64 | – | – | –
37 | O=C1[C@H]2Cc3c([nH]c4ccccc34)[C@@H](c3ccc4c(c3)OCO4)N2C(=O)CN1CCN1CCOCC1 | 22 | > 64 | – | – | –
38 | COc1ccc(N2CC(=O)N3[C@H](c4ccc5c(c4)OCO5)c4[nH]c5ccccc5c4C[C@@H]3C2=O)cc1 | > 64 | > 64 | – | – | –
39 | O=C1[C@H]2Cc3c([nH]c4ccccc34)[C@@H](c3ccc4c(c3)OCO4)N2C(=O)CN1c1cccc(CN2CCNCC2)c1 | 10 | 8 | – | – | –
40 | O=C1[C@H]2Cc3c([nH]c4ccccc34)[C@@H](c3ccc4c(c3)OCO4)N2C(=O)CN1c1ccc(CN2CCOCC2)cc1 | 19 | > 64 | – | – | –
41 | O=C1[C@H]2Cc3c([nH]c4ccccc34)[C@@H](c3ccc4c(c3)OCO4)N2C(=O)CN1c1ccsc1 | > 64 | > 64 | – | – | –
42 | Cn1c2c(c3ccccc31)C[C@@H]1C(=O)N([C@@H]3CCN(Cc4ccccc4)C3)CC(=O)N1[C@@H]2c1ccc2c(c1)OCO2 | 9 | > 64 | – | – | –
43 | O=C1[C@H]2Cc3c([nH]c4ccccc34)[C@@H](c3ccc4c(c3)OCO4)N2C(=O)CN1C1CCNCC1 | 32 | > 64 | – | – | –
44 | O=C1[C@H]2Cc3c([nH]c4ccccc34)[C@@H](c3ccc4c(c3)OCO4)N2C(=O)CN1c1cccnc1 | 22 | > 64 | – | – | –
